Activity calls are given as the source filed them.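 How the source made its calls: active means current rise at least 3 SD above the untreated control mean in each of two repeat wells; inactive means the rest.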

Chain of Potassium voltage-gated channel subfamily KQT member 1 (Homo sapiens) (P51787 whole entry, looked up): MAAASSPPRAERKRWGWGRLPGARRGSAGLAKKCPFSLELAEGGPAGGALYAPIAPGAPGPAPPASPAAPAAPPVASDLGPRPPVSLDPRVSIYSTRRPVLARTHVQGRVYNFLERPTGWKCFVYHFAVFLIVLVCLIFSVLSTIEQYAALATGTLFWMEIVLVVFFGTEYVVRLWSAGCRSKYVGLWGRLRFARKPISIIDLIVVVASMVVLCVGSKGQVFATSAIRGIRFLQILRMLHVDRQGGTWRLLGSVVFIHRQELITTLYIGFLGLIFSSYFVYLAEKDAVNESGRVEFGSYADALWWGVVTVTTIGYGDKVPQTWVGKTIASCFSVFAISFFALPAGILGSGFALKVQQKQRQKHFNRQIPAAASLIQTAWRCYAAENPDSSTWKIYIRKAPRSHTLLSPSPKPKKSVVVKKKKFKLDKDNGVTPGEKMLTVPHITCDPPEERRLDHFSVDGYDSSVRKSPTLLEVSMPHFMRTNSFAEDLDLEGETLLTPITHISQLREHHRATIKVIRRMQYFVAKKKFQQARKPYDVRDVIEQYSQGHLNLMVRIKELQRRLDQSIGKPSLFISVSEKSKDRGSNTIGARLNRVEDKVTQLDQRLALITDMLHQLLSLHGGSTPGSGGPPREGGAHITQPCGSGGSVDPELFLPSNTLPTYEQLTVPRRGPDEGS

For this assay, the target named is Potassium voltage-gated channel subfamily KQT member 1 (Homo sapiens) (UniProt P51787). In words: KCNQ1 activators by electrophysiology – IonWorks patch clamp, KCNQ1-CHO cells, orthogonal assay for KCNQ1 potentiator project, confirmation (AID 493184).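 On current potentiation: percent change of the same well's current before compound addition so 0% = no change.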 The following applies: automated patch clamp current, at 10 µM; hits give high values. In a few lines:
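Probe or stimulus: depolarizing pulse to +40 mV from -90 mV; Material: CHO cells carrying KCNQ1; Compound: one dose, 10 µM final; Signal: automated voltage clamp, amphotericin B perforated patch; Read-out basis: percent current increase versus pre-compound level; Buffer or medium: pH 7.4 external bath; Replication: duplicates.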
A general note: The patch-clamp technique gives a direct electrical read-out from membranes.
As to `COC(=O)C1CCCN1C(=O)COc1ccc(Cl)cc1Br` (configuration not stated), the result was inactive.

Turning to `OCCN1CCN(CCCN2c3ccccc3Sc3ccc(Cl)cc32)CC1`, the outcome was inactive.

For `COC(=O)c1c(NS(=O)(=O)Cc2ccccc2)sc2c1CCCC2`, the outcome was inactive.

As to `CC(NC(=S)NC(=O)c1ccccc1Br)c1ccccc1` (configuration not stated), the outcome was inactive.

On to `CC(=O)CSc1ncnc2sc3c(c12)CCC(C)C3` (configuration not stated), for which the outcome was inactive.

For `O=C(NCC1CCCO1)c1ccc2c(c1)S(=O)(=O)c1ccccc1C2=O` (configuration not stated), the outcome was inactive.

As for `O=C(NC(=S)Nc1nc2c(s1)CSc1ccccc1-2)c1ccccc1`, the result was inactive.

On to `Cc1cc(C)cc(C(=O)OCC(=O)NCC(F)(F)F)c1`, for which the outcome was inactive.

For the molecule `C=CCn1c(O)c(N=NC(=S)Nc2ccc(OC)c(Cl)c2)c2ccccc21`, the outcome was inactive.

Consider `CC1CCN(S(=O)(=O)c2cccc(C(=O)N3CCN(c4ccc(F)cc4)CC3)c2)CC1`, for which the result was inactive.

Consider `CC(=O)N(C)c1ccc(NC(=O)Cc2cccc3ccccc23)cc1`, for which the result was inactive.

On to `O=C(NNC(=S)NC(=O)c1ccco1)c1ccc(F)cc1`, for which the outcome was inactive.

As for `COc1cc(C(=O)NC(=S)NC(C)C)cc(OC)c1OC`, the result was inactive.

As for `CCOc1ccc2nc(N3C(=O)/C(=C/c4ccccc4)NC3=S)sc2c1`, the result was inactive.

Consider `C=CCCCN(Cc1ccccc1)S(=O)(=O)c1ccccc1Br`, for which the outcome was inactive.

In the case of `C/C(=N\NC(=O)c1cc2ccccc2cc1O)c1ccccn1`, the current potentiation is 21.5% (active).

On to `O=C(c1ccccc1)N1CCCC(c2ccc(Cl)cc2)=N1`, for which the result was inactive.

`O=C(O)CCSc1ncnc2sc(-c3ccccc3)cc12`: the result was inactive.

As to `CC(C)c1ccc(C(=O)NC2=NCCS2)cc1`, the result was inactive.

Take `Cc1cccc(C(=O)NC(=S)N(C)C2CCCCC2)c1`: the result was inactive.

Take `COc1ccc(NC(=O)CC2C(=O)NCCN2C(=O)Nc2ccc(C(F)(F)F)cc2)cc1` (configuration not stated): the outcome was inactive.

`O=C(CSc1nc2ccccc2s1)c1cc2ccccc2o1`: the outcome was inactive.

Values taken from PubChem BioAssay.
